# Article PMC8501684 (International Journal for Parasitology: Drugs and Drug …, 2021)
# Key:
# [1] = tested on: Naegleria fowleri ATCC® 30808™ trophozoites; assay: In vitro activity assay; format: cell-based; conditions: for N. fowleri ATCC® 30808™ SI (CC50/IC50): selectivity index, CC50 J774A.1 / IC50 ATCC 30808
# Summary of the method: (§1)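 Both strains were grown axenically at 37 °C in 2% Bactocasitone with 10% FBS, penicillin G and streptomycin. Trophozoites from a 2*10^5 cells/ml stock were seeded in duplicate with serial compound dilutions in the same medium, plus a medium-only negative control. AlamarBlue (10% of medium volume) was added for 48 h at 37 °C with slight agitation, read at 570 nm […] with a 630 nm reference. Inhibitory concentrations came from non-linear regression; experiments were done in triplicate and averaged.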
# Cytotoxicity assay = format: cell-based; conditions: mouse, J774A.1 murine macrophage cells
# Summary of the method: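 J774A.1 macrophages were kept in DMEM with 10% FBS and 10 μg/mL gentamicin at 37 °C, 5% CO2. Cells from a 10^5 cells/ml stock got a range of compound concentrations plus AlamarBlue (10% of medium volume), with a medium-only negative control. Incubation was 24 h at 37 °C in 5% CO2, and CC50 was derived from the read-out.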
# [2] = tested on: Naegleria fowleri ATCC® 30215™ trophozoites; assay: In vitro activity assay; format: cell-based; conditions: for N. fowleri ATCC® 30215™ SI (CC50/IC50): selectivity index, CC50 J774A.1 / IC50 ATCC 30215
# Summary of the method: as §1
# [3] = ref Tian et al., 2016; cited from earlier work
# [4] = various species plasma; ref Tian et al., 2016; cited from earlier work
SMILES,"IC50 ([1]; Naegleria fowleri, ATCC30808, 48 h, read-out: N. fowleri ATCC® 30808™ IC50)",N. fowleri ATCC® 30808™ SI (CC50/IC50) [1],CC50 at 24 h (Cytotoxicity assay),"IC50 ([2]; Naegleria fowleri, ATCC30215, 48 h, read-out: N. fowleri ATCC® 30215™ IC50)",N. fowleri ATCC® 30215™ SI (CC50/IC50) [2],half-life [3],pharmacokinetic profile [3],tissue distribution [3],protein binding to plasma [4]
C[C@@H]1[C@H](O)[C@@H](C)/C=C/C=C/C=C/C=C/C=C/C=C/C=C/[C@H](O[C@@H]2O[C@H](C)[C@@H](O)[C@H](N)[C@@H]2O)C[C@@H]2O[C@](O)(C[C@@H](O)C[C@@H](O)[C@H](O)CC[C@@H](O)C[C@@H](O)CC(=O)O[C@H]1C)C[C@H](O)[C@H]2C(=O)O [Amphotericin B],121 ± 32 nM,≥1652.893,≥ 200000 nM,166 ± 26 nM,≥1204.819,–,–,–,–
"CCCCC1OC(=O)c2cc(Br)ccc21 (stereo not drawn) [Br-NBP, 3-butyl-6-bromo-1(3H)-isobenzofuranone]",–,–,–,–,–,short half-life,good dose-linear pharmacokinetic profile,wide tissue distribution,different degree protein binding to various species plasma
CCCCCCCCCCCCCCCCOP(=O)([O-])OCC[N+](C)(C)C [Miltefosine],–,3.301,128000 ± 8850 nM,–,1.568,–,–,–,–
